What all share (format): functional
Experiment [1] relates to Staphylococcus aureus. In words: Antibacterial activity against Staphylococcus aureus 1199B overexpressing NorA efflux pump after 18 hrs by MTT assay. The method, boiled down: (§1)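 Broth microdilution MIC in Mueller-Hinton broth supplemented to 20 mg/L Ca2+ and 10 mg/L Mg2+. Overnight cultures were adjusted in 0.9% saline to 5 × 10^5 cfu against a McFarland standard, and the sample was serially diluted in broth. Plates included growth, sterile and 3.125% DMSO controls and were incubated 18 h at 37 °C. MICs were determined in duplicate.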
(Tetrazolium assays rely on reduction of a dye to a coloured formazan, in cell work by metabolically active cells.)

For experiment [2], the system named is Staphylococcus aureus. The experiment is described as follows: Antibacterial activity against Staphylococcus aureus […] expressing MsrA macrolide efflux pump after 18 hrs by MTT assay. An outline of the steps: as §1
Experiment [3] deals with Staphylococcus aureus. The experiment is described as follows: Antibacterial activity against epidemic methicillin-resistant Staphylococcus aureus 15 after 18 hrs by MTT assay. An outline of the steps: as §1
In experiment [4] the test system is Staphylococcus aureus. The experiment is described as follows: Antibacterial activity against Staphylococcus aureus ATCC 25923 after 18 hrs by MTT assay. The settings on record: ATCC 25923, 18 h. The method, boiled down: as §1
Experiment [5] has as its system Staphylococcus aureus. The experiment is described as follows: Antibacterial activity against methicillin-resistant Staphylococcus aureus XU212 expressing TetK efflux pump after 18 hrs by MTT assay. The settings on record: XU212, 18 h. An outline of the steps: as §1
Experiment [6] has as its system Staphylococcus aureus. The experiment is described as follows: Antibacterial activity against epidemic methicillin-resistant Staphylococcus aureus 16 expressing mecA after 18 hrs by MTT assay. An outline of the steps:
as §1

Structures are written as SMILES. Values after ≈ are worked out from the molar mass of the structure shown.

As a reminder, the MIC is the smallest concentration in the dilution series that meets the test's criterion for growth inhibition. High values mean weaker potency, low ones greater potency. In the case of `CC(C)[C@@H]1C[C@H](O)C=C2[C@H]3[C@](C)(CC[C@@]21CBr)[C@@H](Br)CC[C@@]3(C)O`, the minimum inhibitory concentration (MIC) in experiment [1], in experiment [2], in experiment [3], in experiment [4], in experiment [5] and in experiment [6] was 16 µg/mL (≈ 34.5 µM) each time.
Take `CC(C)[C@@H]1C[C@H](OO)C=C2[C@@H]3[C@](C)(O)[C@H](O)C[C@H](Br)[C@@]3(C)CC[C@@]21CBr`: the MIC came out at 16 µg/mL (≈ 32.2 µM) in experiment [1]; 16 µg/mL (≈ 32.2 µM) in experiment [2]; 16 µg/mL (≈ 32.2 µM) in experiment [3]; 32 µg/mL (≈ 64.5 µM) in experiment [4]; 16 µg/mL (≈ 32.2 µM) in experiment [5]; 16 µg/mL (≈ 32.2 µM) in experiment [6].
`CC(C)[C@@H]1CC[C@H](O)[C@H]2[C@H]3[C@@](C)(C=CC(=O)[C@]3(C)O)CC[C@@]21CBr`: the MIC in experiment [1] stood at 0.5 µg/mL (≈ 1.25 µM); in experiment [2] it was 1 µg/mL (≈ 2.5 µM); in experiment [3], 0.5 µg/mL (≈ 1.25 µM); in experiment [4], 0.5 µg/mL (≈ 1.25 µM); in experiment [5], 1 µg/mL (≈ 2.5 µM); in experiment [6] it was 0.25 µg/mL (≈ 0.626 µM).
As to `CC(C)[C@@H]1CC[C@H](O)[C@H]2[C@H]3[C@](C)(CC[C@@]21CBr)[C@@H](Br)CC(=O)[C@]3(C)O`, the MIC in experiment [1] came to 32 µg/mL (≈ 66.6 µM); in experiment [2], 32 µg/mL (≈ 66.6 µM); in experiment [3] it was 128 µg/mL (≈ 267 µM); in experiment [4], 32 µg/mL (≈ 66.6 µM); in experiment [5], 32 µg/mL (≈ 66.6 µM); in experiment [6], 64 µg/mL (≈ 133 µM).
Regarding `CC(C)[C@@H]1C[C@H](OO)C=C2[C@@H]3[C@](C)(O)[C@@H](O)C[C@H](Br)[C@@]3(C)CC[C@@]21CBr`, the MIC in experiment [1] stood at 16 µg/mL (≈ 32.2 µM); in experiment [2] it was 16 µg/mL (≈ 32.2 µM); in experiment [3] it was 16 µg/mL (≈ 32.2 µM); in experiment [4], 32 µg/mL (≈ 64.5 µM); in experiment [5], 16 µg/mL (≈ 32.2 µM); in experiment [6], 16 µg/mL (≈ 32.2 µM).
In the case of `CC(C)[C@@H]1CC[C@H](O)[C@H]2[C@H]3[C@](C)(CC[C@@]21CBr)[C@@H](Br)CC[C@]3(C)O`, the MIC in experiment [1] stood at 1 µg/mL (≈ 2.14 µM); in experiment [2] it was 2 µg/mL (≈ 4.29 µM); in experiment [3], 2 µg/mL (≈ 4.29 µM); in experiment [4], 2 µg/mL (≈ 4.29 µM); in experiment [5], 2 µg/mL (≈ 4.29 µM); in experiment [6] it was 1 µg/mL (≈ 2.14 µM).
On to `CCn1cc(C(=O)O)c(=O)c2cc(F)c(N3CCNCC3)cc21` [NORFLOXACIN], for which the minimal inhibitory concentration (MIC) in experiment [1] worked out at 32 µg/mL (≈ 100 µM); in experiment [2], 1 µg/mL (≈ 3.13 µM); in experiment [3], 0.5 µg/mL (≈ 1.57 µM); in experiment [4], 0.5 µg/mL (≈ 1.57 µM); in experiment [5], 8 µg/mL (≈ 25.1 µM); in experiment [6], 128 µg/mL (≈ 401 µM).

The values above are taken from ChEMBL document CHEMBL1155804, “Brominated diterpenes with antibacterial activity from the red alga Sphaerococcus coronopifolius” (2008).
